Experimental data: PubChem BioAssay AID624466 (The Scripps Research Institute Molecular Screening Center, 2012)
Among all 360,000 compounds or so, about 5,400 (1.5%) were called active. The sample holds actives, similar compounds and a random draw of the others, so the mix is not that of the screen. Unmarked numbers belong to inactive results.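 Rule for the calls: active = inhibition above a per-plate cutoff, the mean inhibition of test compounds on that plate plus 3 SD (cut at about 49% in these data); inactive = the rest.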

molecular target: Trace amine-associated receptor 1 (Homo sapiens) (UniProt Q96RJ0); experiment: human TAAR1 antagonists, primary screen, Fluo-8 calcium fluorescence, CHO RD-HGA16 cells (AID 624466); conditions: CHO RD-HGA16 TAAR1, Fluo-8 calcium fluorescence, antagonist; at 3 µM; active compounds read high;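 note: 0% = DMSO plus EC80 beta-PEA response and 100% = DMSO alone without agonist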
Sequence (Q96RJ0 whole entry, looked up): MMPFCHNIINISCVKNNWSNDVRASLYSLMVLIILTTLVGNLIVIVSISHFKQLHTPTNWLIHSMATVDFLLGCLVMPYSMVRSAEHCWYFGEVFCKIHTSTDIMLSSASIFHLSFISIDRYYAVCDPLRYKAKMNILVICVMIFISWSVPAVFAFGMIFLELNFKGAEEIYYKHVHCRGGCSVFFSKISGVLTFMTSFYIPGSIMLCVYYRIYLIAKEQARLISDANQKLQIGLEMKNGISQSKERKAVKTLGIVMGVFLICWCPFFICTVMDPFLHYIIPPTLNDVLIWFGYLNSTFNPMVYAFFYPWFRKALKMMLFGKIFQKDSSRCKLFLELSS
Outline: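 Assay system: CHO-derived RD-HGA16 cells stably expressing human TAAR1 plus Gα16. Timing: 140 s kinetic read after compound, 140 s after agonist. Technique: kinetic Fluo-8 calcium fluorescence measurement. Measure: % inhibition of agonist calcium response.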

| SMILES | inhibition |
| --- | --- |
| COc1cccc(CNC(=O)[C@H]2CCCN2C(=O)[C@H]2CCCN2C(=O)C2CCCCC2)c1 | -16.5% |
| COc1ccc(S(=O)(=O)N2CCCCCC2)cc1C(=O)N(C)Cc1cccc(OC)c1OC | 3.09% |
| O=C(Cc1c[nH]c2ccccc12)N/N=C/c1cccc(F)c1 | 15.8% |
| CCCCC(O)C1=C[N+](=O)CC=C1 (configuration not stated) | 0.52% |
| CC1CCN(C(=O)c2ncn3c2C(=O)N[C@@H](C)C3)CC1 | -2.44% |
| Cc1cc(C)n2nc(C(=O)Oc3ccc4c(c3)OCO4)nc2n1 | 2.03% |
| Cc1cccc(C)c1NC(=O)CNC(=O)Cc1ccc(Br)cc1 | -2.34% |
| COc1ccc(CCNC(=O)C(=O)NCC2OCCN2S(=O)(=O)c2ccc(F)cc2)cc1OC (configuration not stated) | -12% |
| COc1cc(OC)c(C(=O)NNC(=O)c2ccc(NS(=O)(=O)c3cccs3)cc2)cc1OC | -17.5% |
| Cc1ccc(C)c(N2CCN(C(=O)CCCCCn3c(=S)[nH]c4ccc(N5CCOCC5)cc4c3=O)CC2)c1 | 75% (active) |
| Cc1nnc(SCC(=O)NC(=O)NC2CCCC2)n1N | -8.31% |
| CC(C)CNC(=S)Nc1ccc(F)cc1 | 5.98% |
| COC(=O)[C@]12CCCCC=C1N(Cc1cccc3ccccc13)C(=O)[C@H](CC(=O)N1CCOCC1)C2 | 34.8% |
| CCCOc1ccc(F)cc1-c1cc(C(=O)Nc2ccc(F)c(Cl)c2)[nH]n1 | 38.5% |
| Cc1ccccc1S(=O)(=O)N1[C@@H](c2cccc(Cl)c2)C(C(=O)OC(C)(C)C)=CC[C@H]1c1ccc(Cl)cc1 | -16.6% |
| COC(=O)[C@@]1(Cc2ccc(F)cc2)[C@H]2c3cc(C(=O)N4CCCC4)n(Cc4ccc(OC(F)(F)F)cc4)c3C[C@H]2CN1C(=O)c1ccccc1 | -23% |
| O=[N+]([O-])c1ccc(N=NNc2ccc([N+](=O)[O-])cc2)cc1 | -6.71% |
| CN(C)S(=O)(=O)c1cccc(NC(=O)COC(=O)c2cc(=O)[nH]c(=O)[nH]2)c1 | -12.5% |
| COc1ccc(CN(C)C(=O)c2cc(-c3ccc(C)cc3C)nc3ccccc23)c(OC)c1OC | 72.6% (active) |
| COC(=O)[C@H]1Cc2cnoc2C[C@]1(C)C(=O)O | -4.37% |
| COc1ccc(S(=O)(=O)N(CC(=O)NCc2ccco2)c2ccc(F)cc2)cc1 | 57.5% (active) |
| CCN(CC(=O)Nc1ccc(NC(C)=O)cc1)C(=O)CSC(=S)N1CCCC1 | 14.2% |
| C=CC[C@H](CC(=O)N(CCO)Cc1ccccc1)C(=O)N[C@@H](COC(=O)[C@@H](CC=C)Cc1ccc(F)cc1)Cc1ccccc1 | 61.4% (active) |
| COC(=O)C[C@@H]1C=C[C@@H](NC(=O)c2cccnc2)[C@@H](CO)O1 | -15.9% |
| COC(=O)c1cc2c(c3c4cc(F)ccc4n(S(=O)(=O)c4ccccc4)c13)C(=O)N(Cc1ccccc1OC)C2 | -0.96% |
| N/C(=N\c1nc2ccccc2o1)NC(=O)C(Cc1ccccc1)N1C(=O)c2ccccc2C1=O (configuration not stated) | 49% (active) |
| COC(=O)C[C@H]1C=C[C@@H](NS(=O)(=O)c2ccc(C)cc2)[C@@H](CO)O1 | -21.2% |
